Active and inactive are the calls of the source. No cut-off for these calls is given here.
Key:
MCF7 [1] = test: Induction of apoptosis in human MCF7 cells assessed as ratio of cleaved caspase-8 to beta-actin level at 5 uM by western blot analysis (reference value: 1); type: functional
MDA-MB-231 [2] = test: Inhibition of colony formation in human MDA-MB-231 cells at 2 uM supplemented with fresh medium containing compound every 3 days for 10 days by microscopic method based soft agar colony formation assay relative to control; type: functional
MCF7 [3] = test: Inhibition of mammosphere formation in human MCF7 cells assessed as ratio of Sox2 to beta actin level at 5 uM by Western blot analysis (Rvb= 1); type: functional
In short: (§1)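 Post-treatment cell lysates were probed by Western blot for CSC markers, with β-actin as the loading control. Band densitometry was normalized to DMSO-treated samples.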

MCF7 [4] = test: Down regulation of c-Myc expression in human MCF7 cells at 5 uM by Western blot analysis; type: functional
In short: (§2)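 MCF-7 cells were treated and lysates probed by Western blot for CSC-related markers, with β-actin as loading control. Band densitometry was normalized to DMSO-treated samples.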

MDA-MB-231 [5] = test: Inhibition of mammosphere formation in human MDA-MB-231 cells assessed as ratio of KLF4 to beta actin level at 5 uM by Western blot analysis (Rvb= 1); type: functional; in short: as §1
BT-549 [6] = test: Effect on epithelial-mesenchymal transition in human BT549 cells assessed as ratio of slug to beta-actin level at 5 uM by Western blot analysis (reference value: 1); type: functional
MDA-MB-231 [7] = test: Effect on epithelial-mesenchymal transition in human MDA-MB-231 cells assessed as ratio of vimentin to beta-actin level at 5 uM by Western blot analysis (reference value: 1); type: functional
BT-549 [8] = test: Induction of apoptosis in human BT549 cells assessed as ratio of cleaved caspase-9 to beta-actin level at 5 uM by western blot analysis (reference value: 1); type: functional
BT-549 [9] = test: Cytotoxicity against human BT549 cells assessed as reduction in cell viability by MTT assay; type: functional, cell-based
BT-549 [10] = test: Cytotoxicity against human BT549 cells assessed as reduction in cell viability at 5 uM by MTT assay; type: functional
BT-549 [11] = test: Induction of apoptosis in human BT549 cells assessed as ratio of cleaved caspase-8 to beta-actin level at 5 uM by western blot analysis (reference value: 1); type: functional
BT-549 [12] = test: Effect on epithelial-mesenchymal transition in human BT549 cells assessed as ratio of E-cadherin to beta-actin level at 5 uM by Western blot analysis (reference value: 1); type: functional
MCF7 [13] = test: Cytotoxicity against human MCF7 cells assessed as reduction in cell viability at 5 uM by MTT assay; type: functional
MDA-MB-231 [14] = test: Induction of apoptosis in human MDA-MB-231 cells assessed as ratio of cleaved caspase-9 to beta-actin level at 5 uM by western blot analysis (reference value: 1); type: functional
MDA-MB-231 [15] = test: Effect on epithelial-mesenchymal transition in human MDA-MB-231 cells assessed as ratio of E-cadherin to beta-actin level at 5 uM by Western blot analysis (reference value: 1); type: functional
MDA-MB-231 [16] = test: Anti-migratory activity against human MDA-MB-231 cells assessed as reduction in wound closure at 2 uM up to 24 hrs by wound-healing assay; type: functional, cell-based
In short: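 MDA-MB-231 monolayer was scratched to make a wound gap. Cells were treated alongside a DMSO vehicle control, and migration into the gap was imaged at 24 h.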

MDA-MB-231 [17] = test: Effect on epithelial-mesenchymal transition in human MDA-MB-231 cells assessed as ratio of slug to beta-actin level at 5 uM by Western blot analysis (reference value: 1); type: functional
MDA-MB-231 [18] = test: Induction of apoptosis in human MDA-MB-231 cells assessed as ratio of cleaved caspase-3 to beta-actin level at 5 uM by western blot analysis (reference value: 1); type: functional
MCF7 [19] = test: Inhibition of mammosphere formation in human MCF7 cells assessed as ratio of Nanog to beta actin level at 5 uM by Western blot analysis (Rvb= 1); type: functional; in short: as §1
BT-549 [20] = test: Induction of apoptosis in human BT549 cells assessed as ratio of cleaved caspase-3 to beta-actin level at 5 uM by western blot analysis (reference value: 1); type: functional
MDA-MB-231 [21] = test: Cytotoxicity against human MDA-MB-231 cells assessed as reduction in cell viability by MTT assay; type: functional, cell-based
MCF7 [22] = test: Induction of apoptosis in human MCF7 cells assessed as ratio of cleaved caspase-9 to beta-actin level at 5 uM by western blot analysis (reference value: 1); type: functional
MCF-10A [23] = test: Induction of apoptosis in human MCF10A cells assessed as ratio of cleaved caspase-8 to beta-actin level at 5 uM by western blot analysis (reference value: 1); type: cell-based
BT-549 [24] = test: Inhibition of mammosphere formation in human BT549 cells assessed as ratio of KLF4 to beta actin level at 5 uM by Western blot analysis (Rvb= 1); type: functional
MCF7 [25] = test: Inhibition of mammosphere formation in human MCF7 cells assessed as ratio of C-Myc to beta actin level at 5 uM by Western blot analysis (Rvb= 1); type: functional; in short: as §1
MDA-MB-231 [26] = test: Inhibition of mammosphere formation in human MDA-MB-231 cells assessed as ratio of C-Myc to beta actin level at 5 uM by Western blot analysis (Rvb= 1); type: functional; in short: as §1
MCF7 [27] = test: Inhibition of mammosphere formation in human MCF7 cells at 2 uM after 7 days by microscopic method; type: functional, cell-based
In short: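 MCF-7 cells were grown under mammosphere-forming conditions with compound. Spheres 60 μm or larger were counted for quantitation.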

MCF-10A [28] = test: Cytotoxicity against human MCF10A cells assessed as reduction in cell viability by MTT assay; type: cell-based
MCF7 [29] = test: Inhibition of mammosphere formation in human MCF7 cells assessed as ratio of Oct4A to beta actin level at 5 uM by Western blot analysis (Rvb= 1); type: functional; in short: as §1
MCF7 [30] = test: Inhibition of colony formation in human MCF7 cells at 5 uM supplemented with fresh medium containing compound every 3 to 4 days for 7 days by crystal violet staining based adherent cell colony-forming assay; type: functional
In short: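 MCF-7 cells were plated for adherent colony formation and treated for 7 days. Colonies were counted at the end of treatment and normalized to untreated samples.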

BT-549 [31] = test: Inhibition of mammosphere formation in human BT549 cells assessed as ratio of C-Myc to beta actin level at 5 uM by Western blot analysis (Rvb= 1); type: functional
MCF7 [32] = test: Down regulation of Nanog expression in human MCF7 cells at 5 uM by Western blot analysis; type: functional; in short: as §2
MDA-MB-231 [33] = test: Induction of apoptosis in human MDA-MB-231 cells assessed as ratio of cleaved caspase-8 to beta-actin level at 5 uM by western blot analysis (reference value: 1); type: functional
BT-549 [34] = test: Effect on epithelial-mesenchymal transition in human BT549 cells assessed as ratio of vimentin to beta-actin level at 5 uM by Western blot analysis (reference value: 1); type: functional
MDA-MB-231 [35] = test: Down regulation of KLF4 expression in human MDA-MB-231 cells at 5 uM by Western blot analysis; type: functional
MCF-10A [36] = test: Induction of apoptosis in human MCF10A cells assessed as ratio of cleaved caspase-9 to beta-actin level at 5 uM by western blot analysis (reference value: 1); type: cell-based
MCF7 [37] = test: Down regulation of KLF4 expression in human MCF7 cells at 5 uM by Western blot analysis; type: functional; in short: as §2
MCF7 [38] = test: Down regulation of Oct4A expression in human MCF7 cells at 5 uM by Western blot analysis; type: functional; in short: as §2
MDA-MB-231 [39] = test: Cytotoxicity against human MDA-MB-231 cells assessed as reduction in cell viability at 5 uM by MTT assay; type: functional
MCF7 [40] = test: Induction of apoptosis in human MCF7 cells assessed as ratio of cleaved caspase-3 to beta-actin level at 5 uM by western blot analysis (reference value: 1); type: functional
MCF-10A [41] = test: Induction of apoptosis in human MCF10A cells assessed as ratio of cleaved caspase-3 to beta-actin level at 5 uM by western blot analysis (reference value: 1); type: cell-based
MCF7 [42] = test: Inhibition of mammosphere formation in human MCF7 cells assessed as ratio of KLF4 to beta actin level at 5 uM by Western blot analysis (Rvb= 1); type: functional; in short: as §1

C=C(c1ccc(C(=O)NCCN(CC)CC)cc1)c1cc2c(cc1C)C(C)(C)CCC2(C)C
Ratio (MCF7 [1]): 1
inhibition (INH) (MDA-MB-231 [2]): 90%
Ratio (MCF7 [3]): 0.9
Activity (MCF7 [4]): 10 - 30%
Ratio (MDA-MB-231 [5]): 0.5
Ratio (BT-549 [6]): 0.4
Ratio (MDA-MB-231 [7]): 0.4
Ratio (BT-549 [8]): 2.3
EC50 (BT-549 [9]): < 10 µM
Activity (BT-549 [10]): 60%
Ratio (BT-549 [11]): 2.1
Ratio (BT-549 [12]): 2.4
Activity (MCF7 [13]): 40%
Ratio (MDA-MB-231 [14]): 2.5
Ratio (MDA-MB-231 [15]): 1.9
Activity (MDA-MB-231 [16]): Active
Ratio (MDA-MB-231 [17]): 0.9
Ratio (MDA-MB-231 [18]): 1.3
Ratio (MCF7 [19]): 0.8
Ratio (BT-549 [20]): 2.6
EC50 (MDA-MB-231 [21]): < 10 µM
Ratio (MCF7 [22]): 1
Ratio (MCF-10A [23]): 1
Ratio (BT-549 [24]): 0.5
Ratio (MCF7 [25]): 0.7
Ratio (MDA-MB-231 [26]): 0.9
inhibition (MCF7 [27]): Active
Activity (MCF-10A [28]): Non-Toxic
Ratio (MCF7 [29]): 0.5
inhibition (INH) (MCF7 [30]): 80%
Ratio (BT-549 [31]): 0.9
Activity (MCF7 [32]): 20%
Ratio (MDA-MB-231 [33]): 1.5
Ratio (BT-549 [34]): 0.4
Activity (MDA-MB-231 [35]): 50%
Ratio (MCF-10A [36]): 1
Activity (MCF7 [37]): 10 - 30%
Activity (MCF7 [38]): 50%
Activity (MDA-MB-231 [39]): 60%
Ratio (MCF7 [40]): 0.9
Ratio (MCF-10A [41]): 1.1
Ratio (MCF7 [42]): 0.9
